Published values gathered from unrelated publications.
Target: Beta-adrenergic receptor kinase 1 (GRK2, Homo sapiens, UniProt P25098)
Residues used in one study (P25098 1-689): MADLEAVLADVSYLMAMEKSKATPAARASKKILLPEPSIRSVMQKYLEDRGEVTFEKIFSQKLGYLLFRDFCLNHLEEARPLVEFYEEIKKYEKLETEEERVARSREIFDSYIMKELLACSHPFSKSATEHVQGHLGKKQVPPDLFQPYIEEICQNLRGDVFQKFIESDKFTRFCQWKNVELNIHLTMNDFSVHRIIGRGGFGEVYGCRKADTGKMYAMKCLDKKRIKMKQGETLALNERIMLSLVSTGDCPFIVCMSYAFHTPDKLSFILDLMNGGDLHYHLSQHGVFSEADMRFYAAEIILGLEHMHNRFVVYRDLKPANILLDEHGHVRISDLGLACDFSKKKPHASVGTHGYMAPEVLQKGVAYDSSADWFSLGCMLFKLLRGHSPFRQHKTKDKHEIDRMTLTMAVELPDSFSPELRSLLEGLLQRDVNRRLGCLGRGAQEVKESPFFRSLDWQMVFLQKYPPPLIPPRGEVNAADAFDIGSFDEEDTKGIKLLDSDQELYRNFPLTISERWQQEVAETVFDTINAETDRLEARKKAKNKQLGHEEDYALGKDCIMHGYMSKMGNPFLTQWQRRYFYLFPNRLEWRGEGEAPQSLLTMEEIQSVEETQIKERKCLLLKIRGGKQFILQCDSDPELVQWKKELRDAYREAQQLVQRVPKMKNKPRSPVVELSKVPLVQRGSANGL

Compound	read-out	method	concentration	remaining binding
Cc1nc(C2CCN(C(=O)c3ccc(OC(F)(F)F)cc3N)CC2)c2ncc(N3CCN(C)CC3)cc2n1	cell-free assay	competition with immobilised ligand	1 µM	92%
CNC(=O)[C@@H]1CC[C@@H](n2c(-c3ccc4cnccc4c3)nc3ccc(C(=O)NCc4cccc(C(N)=O)c4)cc32)C1	binding	competition with immobilised ligand	1 µM	92%
O=C(c1ccc(Nc2ncc(Cl)c(-c3cc4ccccc4s3)n2)cc1)N1CCC(N2CCCC2)CC1	binding	competition with immobilised ligand	1 µM	71%
CN(C)c1ncc(F)c(-c2cnn3ncccc23)n1	binding	competition with immobilised ligand	1 µM	88%
CO[C@@H](C)c1c(Nc2ccc([C@@H](N(C)C(=O)C3CCS(=O)(=O)CC3)C(F)(F)F)cc2)cnc2cc(Cl)nn12	cell-free assay	competition with immobilised ligand	1 µM	92%
C[C@@H](c1ccc(-n2cnc3c(N)ncnc32)cc1)N1CCc2nn(C)c(Cc3ccccc3)c2C1=O	binding	competition with immobilised ligand	0.1 µM	67%
COc1ccc2c(c1)O[C@H](c1ccc(OC)c(OC)c1)C[C@@H]2NC(=O)C1(c2ccc3c(c2)OC(F)(F)O3)CC1	cell-free assay	competition with immobilised ligand	1 µM	84%
O=C(NCC1CCOCC1)c1n[nH]cc1NC(=O)c1c(F)cccc1F	binding	competition with immobilised ligand	1 µM	71%
c1ccc(N2CCN(Cc3nc4ccccc4[nH]3)CC2)nc1	binding	competition with immobilised ligand	1 µM	90%
Cc1cnc(Nc2ccc(C(=O)N3CCC(N4CCCC4)CC3)cc2)nc1-c1cc2ccccc2s1	binding	competition with immobilised ligand	1 µM	56%
CN(c1nccc(-c2cnn3ncccc23)n1)C1CC1	binding		1 µM	64%
C=CC(=O)N1CCC(C(=O)NCC(=O)N2CCN(c3nc(-c4cnc(N)nc4C(F)F)nc(N4CCOCC4)n3)CC2)CC1	binding	competition with immobilised ligand	1 µM	100%
C[C@H]1CCN(c2nccc(-c3cnn4ncccc34)n2)C1	binding	competition with immobilised ligand	1 µM	50%
CO[C@H]1CC[C@H](CNc2ccc(S(=O)(=O)NC(=O)c3ccc(N4CCN(CC5=C(c6ccc(Cl)cc6)CC(C)(C)CC5)CC4)cc3Oc3cnc4[nH]ccc4c3)cc2[N+](=O)[O-])CC1	cell-free assay	competition with immobilised ligand	1 µM	85%
CN(C)c1nccc(-c2cnc3ncccn23)n1	binding	competition with immobilised ligand	1 µM	92%
COc1ncc2cc3ccccc3nc2c1C#N	cell-free assay	competition with immobilised ligand	5 µM	100%
N[C@@H]1CCN(c2nccc(-c3cnn4ncccc34)n2)C1	binding		1 µM	82%
CNC(=O)Nc1ccc2c(c1)CC[C@@]21OC(=O)N(CC(=O)N(Cc2ccc(F)cc2)[C@@H](C)C(F)(F)F)C1=O	cell-free assay	competition with immobilised ligand	1 µM	74%
COc1ccnn2ncc(-c3ccnc(N(C)C)n3)c12	binding		1 µM	100%
O=C(c1ccc(Nc2ncc(Cl)c(-c3ccc(Cl)s3)n2)cc1)N1CCC(N2CCCC2)CC1	binding	competition with immobilised ligand	1 µM	98%
